The source of these data is PMC7226180 (Cancer Science, 2020).

Structures are written as SMILES. Read-outs that look alike come from different tables or passages of the source. Marks after values point to notes of the source that are not given here.

One series relates to SW620. The series can be described thus: cells. Particulars: Homo sapiens, SW-620, 144 h, read-out: Proliferation inhibition IC50 (mean ± SD). Type of series: cell-based.
The next series relates to LN‐18. The series can be described thus: cells. The series is classed as cell-based. Particulars: Homo sapiens, LN-18, 144 h, read-out: Proliferation inhibition IC50 (mean ± SD).
In series [1] the test system is Rb^Ser780 phosphorylation in MCF‐7 cells. Put plainly: Western blot of Rb, p‐Rb Ser780 and cyclin D1. Type of series: cell-based. Particulars: MCF‐7, 24 h; for Rb^Ser780 phosphorylation and total Rb protein levels: dose‐dependent. Put shortly: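 MCF-7 cells were treated with a range of test compound concentrations for 24 h, then lysed in buffer containing phosphatase inhibitors. Lysates were separated, transferred and probed for Rb, p-Rb Ser780 and cyclin D, with β-tubulin or β-actin as loading controls. Bands were detected by HRP luminol chemiluminescence.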

A further series concerns MCF‐7/ARO xenograft. The series can be described thus: MCF‐7/ARO s.c. human tumor xenograft, single agents. The series is classed as in vivo, BALB/c nude mice. Particulars: MCF‐7/ARO s.c. xenograft, i.g., QD 21 d, 150 mg/kg.
Another series in a line: in vivo. Also noted: species or system female BALB/c nude mice.
The next series relates to A549. Put plainly: cells. The series is classed as cell-based. Particulars: Homo sapiens, A549, 144 h, read-out: Proliferation inhibition IC50 (mean ± SD).
A further series relates to U87‐MG xenograft. The series can be described thus: U87‐MG s.c. human tumor xenograft. Type of series: in vivo, BALB/c nude mice. Particulars: i.g., QD 18 d, 50 mg/kg.
The subject of the next series is MV4‐11 xenograft. The series can be described thus: MV4‐11 s.c. human tumor xenograft. The series is classed as in vivo, BALB/c nude mice. Particulars: MV4‐11 s.c. xenograft, i.g., QD 20 d, 50 mg/kg.
The next series concerns MCF‐7 xenograft. The series can be described thus: MCF‐7 s.c. human tumor xenograft. Particulars: 50 mg/kg; for TGI: MCF‐7 s.c. xenograft, i.g., QD 21 d; for Mean tumor size: MCF‐7 xenograft, day 20 (vehicle 703 mm^3). Type of series: in vivo, BALB/c nude mice.
In a further series the target is CDK3 (Homo sapiens, UniProt Q00526). Put plainly: Enzymatic profiling, LANCE Ultra assay. Type of series: biochemical.
CDK3, sequence (Q00526 whole entry): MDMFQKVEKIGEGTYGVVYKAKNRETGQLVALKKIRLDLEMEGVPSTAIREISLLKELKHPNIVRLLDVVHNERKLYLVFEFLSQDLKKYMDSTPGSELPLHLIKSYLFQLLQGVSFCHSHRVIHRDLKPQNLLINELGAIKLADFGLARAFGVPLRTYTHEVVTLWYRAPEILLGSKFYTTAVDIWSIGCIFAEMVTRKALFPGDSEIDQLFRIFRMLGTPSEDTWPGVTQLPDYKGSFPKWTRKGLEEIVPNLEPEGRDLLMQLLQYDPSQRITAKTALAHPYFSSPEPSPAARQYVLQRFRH
CDK3, sequence (P24864 whole entry, further chain): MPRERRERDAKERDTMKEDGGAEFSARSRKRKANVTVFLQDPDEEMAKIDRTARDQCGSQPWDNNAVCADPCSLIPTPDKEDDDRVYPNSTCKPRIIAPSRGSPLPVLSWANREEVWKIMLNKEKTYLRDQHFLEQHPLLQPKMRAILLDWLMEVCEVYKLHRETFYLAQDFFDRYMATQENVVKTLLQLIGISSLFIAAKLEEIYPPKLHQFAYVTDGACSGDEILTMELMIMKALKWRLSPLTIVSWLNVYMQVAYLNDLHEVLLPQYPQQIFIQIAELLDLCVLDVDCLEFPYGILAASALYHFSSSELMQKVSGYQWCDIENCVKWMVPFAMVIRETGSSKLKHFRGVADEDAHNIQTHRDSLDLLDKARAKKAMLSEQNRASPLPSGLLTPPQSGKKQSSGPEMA
Another series concerns Calu‐3. The series can be described thus: cells. Type of series: cell-based. Particulars: Homo sapiens, Calu-3, 144 h, read-out: Proliferation inhibition IC50 (mean ± SD).
Another series has as its system MV‐4‐11. Put plainly: cells. The series is classed as cell-based. Particulars: Homo sapiens, MV4-11, 144 h, read-out: Proliferation inhibition IC50 (mean ± SD).
The next series concerns MCF‐7 cells. Put plainly: Senescence assay. The series is classed as cell-based. Particulars: MCF‐7, 12‐day exposure, dose‐dependent. The gist of the method: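 MCF-7 cells grown at 37°C, 5% CO₂ in DMEM or RPMI-1640 with 10% FBS. Seeded in 6-well plates and exposed to the test compound at the indicated concentrations, or vehicle, for 12 days. Then stained with SA-β-galactosidase staining solution following the kit instructions. Stocks were 10 mmol/L in DMSO.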

The next series has as its system Colo‐205 xenograft. The series can be described thus: Colo‐205 s.c. human tumor xenograft. Particulars: Colo‐205 s.c. xenograft, i.g., QD 14 d, 50 mg/kg. The series is classed as in vivo, BALB/c nude mice.
A further series concerns T‐47D. The series can be described thus: cells. Type of series: cell-based. Particulars: Homo sapiens, T47D, 144 h, read-out: Proliferation inhibition IC50 (mean ± SD).
The subject of series [2] is U87‐MG‐Luc human glioblastoma. The series can be described thus: U87‐MG‐Luc human glioblastoma orthotopic model. The series is classed as in vivo, female BALB/c nude mice. Particulars: for Median survival time (mean ± SEM): 75 mg/kg (vehicle 30 ± 1 d); for Increase life span: 75 mg/kg, compared with vehicle. The gist of the method:
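Female BALB/c nude mice, 6–8 weeks old, received 3 × 10⁵ U87-MG-Luc cells with 20% Matrigel. Cells were injected slowly into a skull hole about 2 mm right of the anterior fontanel and 1 mm ahead of the coronal. On day 8, mice were randomized by bioluminescence and dosed orally once daily. Survival was followed by Kaplan–Meier; life-span increase is relative to vehicle, with P by comparison to vehicle.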

Another series relates to ES‐2. Put plainly: cells. Particulars: Homo sapiens, ES-2, 144 h, read-out: Proliferation inhibition IC50 (mean ± SD). The series is classed as cell-based.
Another series has as its system breast cancer. Particulars: cited from earlier work.
A further series concerns HepG2. Put plainly: cells. Particulars: Homo sapiens, HepG2, 144 h, read-out: Proliferation inhibition IC50 (mean ± SD). The series is classed as cell-based.
Series [3] deals with ER/progesterone receptor+/HER2− advanced breast cancer. Particulars: women, LY2835219 plus anastrozole or letrozole; cited from earlier work.
Another series relates to MCF‐7. The series can be described thus: cells. The series is classed as cell-based. Particulars: Homo sapiens, MCF7, 144 h, read-out: Proliferation inhibition IC50 (mean ± SD).
For the next series, the system named is MCF‐7/ARO. The series can be described thus: cells. The series is classed as cell-based. Particulars: 144 h, read-out: Proliferation inhibition IC50 (mean ± SD).
Series [4] concerns ER+ metastatic breast cancer. Particulars: patients, cited from earlier work.
The test system of series [5] is recurrent Rb‐positive glioblastoma. Particulars: adult patients, phase II trial; cited from earlier work.
Setting [6] is: female, BALB/c nude, mouse, in vivo, 75 mg/kg.

Regarding `CCN1CCN(Cc2ccc(Nc3ncc(F)c(-c4cc(F)c5nc(C)n(C(C)C)c5c4)n3)nc2)CC1` [LY2835219, abemaciclib], the IC50 was found to be 283 ± 42.7 nM in the series with SW620; 244 ± 3 nM with LN‐18; 264 ± 28.4 nM in the series on A549; 482 nM against CDK3; 1000 ± 30 nM with Calu‐3; 79.8 ± 35.3 nM with MV‐4‐11. For the same molecule, the IC50 with T‐47D turned out to be 672 ± 119 nM; in the series with ES‐2 it was 27.8 ± 10.3 nM; in the series on HepG2, 82.3 ± 20.4 nM; in the series on MCF‐7, 218 ± 8.7 nM; in the series on MCF‐7/ARO, 327 ± 43.8 nM. Besides, the “Expression of cyclin D1” value in series [1] is on record as “without significantly altering”. Further, the “Rb^Ser780 phosphorylation and total Rb protein levels” value in [1] is given as “significant decrease”. Besides, the TGI is recorded as 67^** % with MCF‐7/ARO xenograft; 131^**,## % with U87‐MG xenograft; 54^**, # % in the series on MV4‐11 xenograft; 114% with MCF‐7 xenograft; 82^** % in the series on Colo‐205 xenograft. Moreover, the “Levels in the plasma and brain compared with SPH3643” value in “in vivo” (24 hours after the final dose) is given as “markedly lower”. Further, the Kp at 1.5 h in the series “in vivo” (setting [6]) came out at 0.26 ± 0.13. In “in vivo” (setting [6]), this molecule had a Kp at 24 h of 0.27 ± 0.08. The molecule further returned a Mean tumor size in the series with MCF‐7 xenograft of 94 mm^3. Moreover, the “Cell senescence (SA‐β‐gal staining)” value in the series with MCF‐7 cells was “could induce cell senescence”. Also, the “Median survival time (mean ± SEM)” value in [2] was 42 ± 2 days. In [2], this molecule displayed an Increase life span of 40.00%. Besides, in the series with breast cancer (LY2835219 plus fulvestrant), the PFS was 16.4 months. Further, in series [3], the “Objective response rate and PFS” value is “significantly improved”.
In the case of `N#Cc1ccc(C(c2ccc(C#N)cc2)n2cncn2)cc1` [Letrozole, letrozole], in series [4] (letrozole single‐agent treatment), the “Disease‐free survival” value is recorded as 10.2 months.
On to `CC(=O)c1c(C)c2cnc(Nc3ccc(N4CCNCC4)cn3)nc2n(C2CCCC2)c1=O` [Palbociclib, palbociclib], for which the IC50 in the series on SW620 is 268 ± 36.8 nM; with LN‐18, 112 ± 25.6 nM; with A549, 795 ± 34.5 nM; with Calu‐3, greater than 10000 nM; in the series on MV‐4‐11, 43.1 ± 9.5 nM; in the series with T‐47D, 1120 ± 686 nM. Moreover, the IC50 in the series on ES‐2 was determined as 53.4 ± 1.3 nM; in the series on HepG2 it was 60.6 ± 9 nM; in the series on MCF‐7/ARO, 374 ± 48.7 nM. Further, the “Expression of cyclin D1” value in [1] is listed as “without significantly altering”. For the same molecule, the “Rb^Ser780 phosphorylation and total Rb protein levels” value in [1] is reported as “significant decrease”. The TGI with MCF‐7/ARO xenograft is 67^** %; in the series on U87‐MG xenograft, 96^** %; in the series on MV4‐11 xenograft it was 68^** %; in the series on MCF‐7 xenograft, 84%; in the series on Colo‐205 xenograft it was 93^** %. The “Single‐agent efficacy” value in [5] was “failed to achieve”. Also, in the series with MCF‐7 xenograft, the Mean tumor size worked out at 256 mm^3. The “Cell senescence (SA‐β‐gal staining)” value in the series on MCF‐7 cells is given as “could induce cell senescence”. Further, the “Disease‐free survival” value in series [4] (palbociclib together with letrozole) is recorded as 20.2 months. In series [2], the “Median survival time (mean ± SEM)” value came out at 35 ± 10 days. The same molecule registered an Increase life span in series [2] of 16.67%.
As to `C[C@]12CC[C@@H]3c4ccc(O)cc4C[C@@H](CCCCCCCCC[S+]([O-])CCCC(F)(F)C(F)(F)F)[C@H]3[C@@H]1CC[C@@H]2O` (stereo partly drawn) [fulvestrant], the PFS in the series on breast cancer (fulvestrant alone) is listed as 9.3 months.
